Measurements from the EternaBench riboswitch data.

Tested on: MS2 coat protein
Assay: apparent Kd, MS2 coat protein; higher = weaker binding; RNA-MaP array; FMN 200 µM where present
Outline: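 Green signal from SNAP-549-labelled MS2 coat protein was normalised to red-channel RNA signal and to the median Fmax of control clusters. The protein was titrated from 0.7 or 1.5 nM, doubling to 3 µM, without and then with constant ligand, over designs transcribed by stalled E. coli RNA polymerase on Illumina sequencing-chip clusters, in 100 mM Tris-HCl pH 7.5, 80 mM KCl, 4 mM MgCl2, BSA, DTT, yeast tRNA and Tween-20. The apparent Kd is the median of filtered per-cluster binding-curve fits.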

[1] = designed as: OFF switch for flavin mononucleotide, no ligand
[2] = ligand present: flavin mononucleotide, designed as: OFF switch for flavin mononucleotide
[3] = designed as: ON switch for flavin mononucleotide, no ligand
[4] = ligand present: flavin mononucleotide, designed as: ON switch for flavin mononucleotide

Sequence | apparent Kd [1] [nM] | apparent Kd [2] [nM] | apparent Kd [3] [nM] | apparent Kd [4] [nM]
UAAAAGACUAGCAUUCUAAAGAUCACAUGAGGAUCACCCAUGUAGGAUAUGAGCAGAAAAUCUGCUCAGAAGGACAUGCUAGUC | 5.51 | 6.02 |  | 
AUAAUUUUAUAUAUCAUUUUAAUCAGAAGGCAUAACAUGAGGAUCACCCAUGUAUAUUAUAGUUAUGAGGAUAUGAUUUGGUUA | 11.6 | 10.9 |  | 
AAUUAAUUAAUUAAUUGCUGACAUACAUGAGGAUCACCCAUGUAGGAUAUCGUCAGGAAUACUGACGAGAAGGACAUAGUCAGC | 14.9 | 16.3 |  | 
GUGAUCGACAUGAGGAUCACCCAUGUGGAUUCGUUGAGCGGCAGAAGGCGAUGUAGAAAAGAACUCGAGGAUAUGCACGUGUCA |  |  | 7.22 | 6.76
UAUAUAUAGUAAGGAUAUGUAUUUAUUUUAGAAACAGAAGGUACUGACAUGAGGAUCACCCAUGUUUUAGUGUGGGCAUGUAGA | 96.3 | 152 |  | 
GAUGCACAUGAGAAGGCGAUCAUGAAACAUGAUCGAGGAUAUCAUGUAAACAUGAGGAUCACCCAUGUAUGGGUAAAGUGCAUC |  |  | 446 | 32
GGGCUGUCAGGAUAUCCCGGGCCCGGGUAAAUUUGGGCCCGGGAGAAGGGACAUGAGGAUCACCCAUGUGGCCC | 39.2 | 40.5 |  | 
AAUAUAAAGAGCUGGUAAAACUCAACAUGAGGAUCACCCAUGUAGGAUAUCAGCACGAUAAGUGCUGAGAAGGACAUCCAGCUC | 16.3 | 17.1 |  | 
GGGCCCGGAGGAUAUACAAUGGGCCCGGGAAAUUGGGCCCUACAUGAGGAUCACCCAUGUAGAAGGUUGGGCCC | 12.8 | 13.6 |  | 
GGGUAGUGAGGAUAUCGUUGUUAGGAGGAGUAGGUAGGAGGCGAGAAGGCACAUGAGGAUCACCCAUGUAUGAA | 26.8 | 29 |  | 
CCUAUGUGAGGAUAUCACUGGUCUUCUCACUGGAUGAUUAGUGAGAAGGCACAUGAGGAUCACCCAUGUCGGUG | 656 | 451 |  | 
UCCUGGCGAGGAUAUACAAUGUUUUUCGCGUUUUGUUUCGAACAUGAGGAUCACCCAUGUAGAAGGUGCUACUG | 38.3 | 41 |  | 
CAGUGCAAUGUAGGAUAUGCUCAGGAAUACUGAGCAGAAGGACAUGAGGAUCACCCAUGUACUAUGAAAGAUAAUAAAGCACUG | 13.5 | 18.2 |  | 
GGUCGUCAAGUCAGGAUAUCGUUUAGUCGGUGUAACGAGAAGGGACAUGAGGAUCACCCAUGUCGUCUCAUCAG | 18.8 | 25.8 |  | 
UCCUGGCGAGGAUAUACAAUGUUUUUCGCGUGUUGUUGGGAACAUGAGGAUCACCCAUGUAGAAGGUGCUACUG | 409 | 286 |  | 
GAUGAGGUAGGAUAUACGAGAAGAUAGGGUAGAUAGAGAACACAUGAGGAUCACCCAUGUAGAAGGACCAGUAG | 25.3 | 55.7 |  | 
UUUUUACAUGAGGAUCACCCAUGUCAGGAUAUCAUUAUAUUUUAUUAUUUUAUUUAUAUGAGAAGGGACUAUUA | 87.7 | 60.1 |  | 
GCAGCGCCUGACAUGAGGAUCACCCAUGUUAAAUUGUUAAGUCAGGAUAUAGUCUAGAAACUAGACUAGAAGGGAUAUGCUGCU |  |  | 9.96 | 8.57
AGUUAAUAUCGAGGAUAUGUCUAGACACAUGAGGAUCACCCAUGUAUGUGUAUAGAAGGCGAUAUUAACAGCAUGUUACAUGCG |  |  | 39 | 16.1
GUGUACGGAGGAUAUAUGUGGGCAGCAUACGCUGCAGCUUCACAUGAGGAUCACCCAUGUAGAAGGCUGUACAC | 28.7 | 169 |  | 
GGAAUAAAUGCAGGAUAUACGUGGAAAGCCCUCAACAUGAGGAUCACCCAUGUAGAAGGGCAUCUCCCGACCGAAGCGGAUCUC | 4.41 | 4.82 |  | 
UGUCCACAUGAGGAUCACCCAUGUGAGGAUAUCCAUAAACACAUCGUAUGUGUAUUAUGGAGAAGGCACACACA | 16.1 | 21.9 |  | 
ACAUGAUACAAGAAGGAUGUAUUAGAUUUGAUCAUAGGAUAUUGUUAUAUUGUUUACUCUAAUAACAUGAGGAUCACCCAUGUA |  |  | 10.7 | 7.53
GAAUAUUCGUUGUACAUGAGGAUCACCCAUGUGACUUUACAUGAGGAUAUGGAUUCUAAUUGGAUCCAGAAGGCAUGAAUAUUC |  |  | 171 | 35

Sequence | apparent Kd [1] [nM] | apparent Kd [2] [nM] | apparent Kd [3] [nM] | apparent Kd [4] [nM]
UUAAAUCAUGUAGGAUAUGCAUGGCGAAGCUACGCAGAAGGACAUGAGGAUCACCCAUGUUAUAGCUAGGCAGUUCCCUGGCAA | 70.2 | 214 |  | 
UUUUAACAUGAGGAUCACCCAUGUGAGGAUAUCGAAAUUUUUAUUAAUAUUAAUAAAACGAGAAGGCACAUUUU | 56 | 69.3 |  | 
CCGUCGCACCAGAAGGCGUGAUCCACUGCGGCACGAGGAUAUGGUACAUGAGGAUCACCCAUGUCGCGAUGGAAAGCAAUCACG |  |  | 151 | 24.1
AUUUAAUUUAGCGAGAUCACAUGAGGAUCACCCAUGUAUAUAUAGGAUAUCAGCUCGAAUAGAGCUGAGAAGGAUAUAUACCGC | 90.3 | 157 |  | 
GCCAGGAUGUGAGGAUAUGCUGAGGAUACUUCAGCAGAAGGCACAUGAGGAUCACCCAUGUACACUUAUCAUAAAUACCCUGGC | 13.4 | 16.3 |  | 
CCAGGCUGUGUGAGGAUAUGCUGGUCCUUGGAUCAGCAGAAGGCACAUGAGGAUCACCCAUGUGAGGAGCUUGG | 20.2 | 98.8 |  | 
AGUAUGAUCCAGAAGGACAUAUGACCAAGACGAAACAUGAGGAUCACCCAUGUAGGAUAUGGAUCAUACAGGAUCGUGAGAUCA | 6.14 | 12 |  | 
GGUGGACAUGAGGAUCACCCAUGUGAGGAUAUCGGCUAUCUACUCGCUGUCGGUUGCUCGAGAAGGCACAUUGU | 177 | 171 |  | 
AACUGACAUGAGGAUCACCCAUGUCAGGAUAUGCUUCAUAAAAUAAAAAUAAAAUGAUGCAGAAGGGACAUGGA | 27.1 | 39.6 |  | 
GCACUGGAUGUAGGAUAUCAGGACGAUAAGUCCUGAGAAGGACAUGAGGAUCACCCAUGUACUCAAAACCAGUGCUAUAAUAUA | 15.6 | 23.8 |  | 
GAUGGAGAGCAGGAUAUCUUGGGUAAGCAUCAUAGAGAAGGGCUCACAUGAGGAUCACCCAUGUGGUCCAAGAA | 14.2 | 56 |  | 
CAUGUACGUGAGGAUAUGGUGGCGACGAGCCGGCUAGAAGGCACAACAUGAGGAUCACCCAUGUCUUGGAUCUA | 114 | 374 |  | 
AGAUAUGAUGCAGGAUAUCUAUCUUGAAUGAGGAGAGAAGGGCAAACAGAGACAUAAGCCUUAUUACAUGAGGAUCACCCAUGU | 10.1 | 8.83 |  | 
GCAUGCAAGUAGAAGGUCGGAUAUUUUGAUAACGAAGGAUAUACAGAAUCAUAUCCACAUGAUAACAUGAGGAUCACCCAUGUA | 14.7 | 15.8 |  | 
UUACAGCAAGGAUAUACGGGCUGUGCUUUUCAUUUCUUACAACAUGAGGAUCACCCAUGUAGAAGGUGCAACAU | 32.6 | 73.7 |  | 
UUGGACGUCGUAGCAUAUGUAGGAUAUUCCUACAUGAGGAUCACCCAUGUUGACAUGGAAGAAGGACAGAAGGACGAUGUCCAU |  |  | 146 | 5.47
GUCAGCUCGUGAGGAUAUACAUGUGCUGGAUACAGCACUAUUAAGAUCACAUGAGGAUCACCCAUGUAGAAGGCACGAGCUGAU | 49.5 | 643 |  | 
CAGGUAGACUGAGGAUAUACAAUAAAGACCUAGUCUAUCUAGGUCUCUACAUGAGGAUCACCCAUGUAGAAGGCAGUCUGCCUG | 16 | 18.3 |  | 
CACGGAUAGUAGAAGGGUGACAUGAGGAUCACCCAUGUACUUAUUUAUUUAUUACUAUUUGAUACACAGGAUAUACUAUCCGUG |  |  | 956 | 279
GCUGCAUAGGCAGGAUAUGCAAAAGCAGAUGCAAAGCAUCUGCAAGAAACAUGAGGAUCACCCAUGUAGAAGGGCCUGUGCAGU | 21.4 | 20.2 |  | 
CGCUACUACCAGAAGGACAUGAGGAUCACCCAUGUAGGAUAUGGGUUACAAGUACCAGUGUAAAGAAACUACGCUACAGUAGCG |  |  | 57.8 | 8.73
UCUUCACAUGAGGAUCACCCAUGUGAGGAUAUGGAUUCGCUGGCCGUAGCCAGUGGAUCCAGAAGGCGCAUGAU | 23.8 | 25 |  | 
AAAACAUGAGGAUCACCCAUGUAAAGAUCGGAAAGUUAGAGUGAGGAUAUACAAAAUUUUAUAUAGUAGAAGGCACUGGGUACA |  |  | 34.6 | 33.5
CCGGAAGUACAGGAUAUCGUAUCGGAAACGAUACGAGAAGGGUAUACAUGAGGAUCACCCAUGUGUCCUACCGG | 28.7 | 27.9 |  | 
